ChEMBL document CHEMBL4118107, “Synthesis and Biological Evaluation of ( E)-4-Hydroxy-3-methylbut-2-enyl Phosphate (HMBP) Aryloxy Triester Phosphoramidate Prodrugs as Activators of Vγ9/Vδ2 T-Cell Immune Responses” (J Med Chem, 2018)
pEC50: −log10 of the molar value. Activity calls are given as the source filed them. No cut-off for these calls is given here.

Tests used:
[1] = target: T1, Butyrophilin subfamily 3 member A1 (Homo sapiens, UniProt O00481); assay: Binding affinity to butyrophilin 3A1 in human Vgamma9/Vdelta2 T-cells assessed as activation of Vgamma9/Vdelta2 T-cells by upregulation of CD69 and CD25 after 18 hrs
Summary of the method: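 Healthy-donor PBMC incubated 18 h with medium or titrated compound (up to 100 μM). TCR Vγ9+/Vδ2+ cells were gated and scored by flow cytometry for surface CD69 and CD25 upregulation versus medium control.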

[2] = target: T1, Butyrophilin subfamily 3 member A1; assay: Ratio of ED50 for binding affinity to butyrophilin 3A1 in human Vgamma9/Vdelta2 T-cells for Vgamma9/Vdelta2 T-cell-mediated lysis of human T24 cells to EC50 for binding affinity to butyrophilin 3A1 for activation of Vgamma9/Vdelta2 T-cells
Target sequence in this assay (O00481 30-513 limits assumed): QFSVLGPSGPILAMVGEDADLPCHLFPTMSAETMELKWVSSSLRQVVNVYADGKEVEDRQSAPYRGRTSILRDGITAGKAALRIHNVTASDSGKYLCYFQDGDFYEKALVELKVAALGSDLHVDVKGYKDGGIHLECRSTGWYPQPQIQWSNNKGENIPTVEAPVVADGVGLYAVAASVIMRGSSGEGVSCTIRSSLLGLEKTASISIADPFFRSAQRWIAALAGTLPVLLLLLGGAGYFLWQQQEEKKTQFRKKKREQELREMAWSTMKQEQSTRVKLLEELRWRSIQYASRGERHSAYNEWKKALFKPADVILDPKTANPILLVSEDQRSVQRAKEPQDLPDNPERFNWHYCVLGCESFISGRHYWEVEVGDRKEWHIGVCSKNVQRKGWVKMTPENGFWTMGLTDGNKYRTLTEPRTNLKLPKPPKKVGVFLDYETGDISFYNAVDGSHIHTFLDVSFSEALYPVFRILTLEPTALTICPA

[3] = target: T1, Butyrophilin subfamily 3 member A1; assay: Binding affinity to butyrophilin 3A1 in human Vgamma9/Vdelta2 T-cells assessed as activation of Vgamma9/Vdelta2 T-cell-mediated lysis of human T24 cells preincubated for 4 hrs followed by compound washout measured after 18 hrs
Summary of the method: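 T24 urinary bladder carcinoma cells (target) pulsed 4 h with 10 nM prodrug, medium, or 10 μM zoledronate. They were then cocultured 18 h with in vitro expanded Vγ9/Vδ2 T cells (effector) across target/effector ratios. Specific killing was scored by amine-reactive dead cell marker staining. Summary is at 1:10 target/effector, mean ± SD, n = 2, with one-way ANOVA.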
Target sequence in this assay (O00481 30-513 limits assumed): as above

[4] = target: T1, Butyrophilin subfamily 3 member A1; assay: Potency index, ratio of zoledronate EC50 to test compound EC50 for binding affinity to butyrophilin 3A1 in human Vgamma9/Vdelta2 T-cells assessed as activation of Vgamma9/Vdelta2 T-cells by upregulation of CD69 and CD25
Target sequence in this assay (O00481 30-513 limits assumed): as above

[5] = target: T1, Butyrophilin subfamily 3 member A1; assay: Binding affinity to butyrophilin 3A1 in human Vgamma9/Vdelta2 T-cells assessed as activation of Vgamma9/Vdelta2 T-cells by measuring levels of CD69 and CD25 at 0.1 uM after 18 hrs relative to control
Summary of the method: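 Healthy-donor PBMC incubated 18 h with medium or titrated compound (up to 100 μM). TCR Vγ9+/Vδ2+ cells were gated and scored by flow cytometry for surface CD69 and CD25 upregulation versus medium control. EC50 was taken from titration curves, n = 4–5 donors.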
Target sequence in this assay (O00481 30-513 limits assumed): as above

Homo sapiens = species: Homo sapiens; assay: Upregulation of CD69/CD25 levels in human CD8-positive T cells expressing alpha-beta TCR; format: functional, cell-based
Summary of the method: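 Healthy-donor human PBMC incubated 18 h with medium or compound (range up to 100 μM). CD3+ CD8+ αβ T cells were gated and analysed by flow cytometry for cell-surface CD69 and CD25 upregulation.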

[6] = target: T1, Butyrophilin subfamily 3 member A1; assay: Binding affinity to butyrophilin 3A1 in human Vgamma9/Vdelta2 T-cells assessed as activation of Vgamma9/Vdelta2 T-cells by measuring levels of CD69 and CD25 at 10 uM after 18 hrs relative to control
Summary of the method: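 Human PBMC from healthy donors incubated 18 h with medium or compound (titrations up to 100 μM). Vγ9/Vδ2 T cells gated by TCR Vγ9 and Vδ2 expression. Surface CD69 and CD25 upregulation measured by flow staining and compared with medium control. n = 4–5 donors.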
Target sequence in this assay (O00481 30-513 limits assumed): as above

Row | SMILES | pEC50 [1] | Ratio [2] | ED50 [3] | Ratio EC50 [4] | Activity [5] | Activity (Homo sapiens) | Activity [6] | Activity [1]
1 | C/C(=C\COP(=O)(N[C@@H](C)C(=O)OCc1ccccc1)Oc1ccccc1)CO[Si](C)(C)C(C)(C)C (some centres not stated) | 9.35 | 12900 | 8510 nM | 1080 | 50.6% | inactive | – | –
2 | O=P(O)(O)C(O)(Cn1ccnc1)P(=O)(O)O [ZOLEDRONIC ACID] | 6.31 | – | > 100000 nM | – | – | inactive | 39.2% | –
3 | C/C(=C\COP(=O)(O)OP(=O)(O)O)CO | – | – | > 100000 nM | – | – | inactive | – | –
4 | C/C(=C\CO)CO[Si](C)(C)C(C)(C)C | – | – | – | – | – | – | – | inactive
5 | C/C(=C\COP(=O)(N[C@@H](C)C(=O)OC(C)C)Oc1ccccc1)CO[Si](C)(C)C(C)(C)C (some centres not stated) | 7.97 | 7830 | 83200 nM | – | 31% | inactive | – | –
6 | C/C(=C\COP(=O)(N[C@@H](C)C(=O)OC(C)(C)C)Oc1ccccc1)CO[Si](C)(C)C(C)(C)C (some centres not stated) | 8.05 | – | > 100000 nM | – | 29.9% | inactive | – | –
7 | COC(=O)[C@H](C)NP(=O)(OC/C=C(\C)CO[Si](C)(C)C(C)(C)C)Oc1ccccc1 (some centres not stated) | 8.86 | 21400 | 29500 nM | – | 39% | inactive | – | –
